L major viab – inhibitors of Leishmania major promastigote growth; 200,000 tested, 9% active; Leishmania major promastigotes, resazurin fluorescence viability; AID 1063; inhibition, % at 10 µM;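 further: promastigotes grown with compound for 44 hours at 28 °C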
Diaphorase act – diaphorase activation or chemical reduction counter-screen; Diaphorase/resazurin coupled assay, resorufin fluorescence, 16 min; active compounds read high; 1 = vehicle wells, 0 = NADH-free wells; activation factor at 20 µM; 190,000 tested, 0.005% active; AID 1229;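 active means diaphorase activity raised at least twofold by the compound at 20 µM; inactive means activation factor below 2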
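Measured by – red resorufin fluorescence at 544/590 nm excitation/emission · Test system – Clostridium kluyveri diaphorase, purified enzyme · Incubation – reaction time 16 min, room temperature · Buffer or medium – 50 mM HEPES pH 7.4 with 4.542 mM MgCl2, 0.005% Tween 20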
Diaphorase inh – diaphorase inhibition or chemical oxidation counter-screen. diaphorase resazurin-to-resorufin fluorescence, NADH, 16 min; bacterial (C. kluyveri) enzyme, not human. inhibition, % at 20 µM. 190,000 tested, 0.69% active;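 active means primary screen inhibition at 20 µM above a set limit, cut at about 50% in these data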
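Assay system: diaphorase enzyme from Clostridium kluyveri. Quantity: enzyme working solution with 0.14 U/mL diaphorase. Schedule: reaction incubation of 16 min at room temperature. Technique: resorufin fluorescence, excitation 544 nm, emission 590 nm. Controls: No-NADH positive control and DMSO neutral control.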
G6PDH counter – L. mesenteroides G6PDH inhibition counter-screen; AID 1020; Purified L. mesenteroides G6PDH, diaphorase/resazurin coupled fluorescence, 45 min; 200,000 tested, 0.12% active; inhibition, % at 5 µM
Redox H2O2 prof – compounds producing H2O2 with reducing agent – biochemical, NIH compound library profiling, artefact control for MLSCN library redox annotation, primary screen. 200,000 tested, 0.03% active. activation, % at 10 µM. DTT-dependent redox cycling H2O2, phenol red/HRP absorbance; 100% = 100 µM peroxide control, 0% = buffer;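 active means activation of at least 50% relative to the plate's high and low controls in the primary single-dose screen; inactive means activation below 50%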;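 further: compound incubated with DTT at 0.8 mM final as the reducing agent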
PfGluPho inh – PfG6PD (Plasmodium falciparum) enzyme inhibition; PfGluPho enzyme, NADPH resazurin-diaphorase fluorescence; inhibition, % at 20 µM; 350,000 tested, 0.78% active;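 active means inhibition reaching at least a set limit at 20 µM in the primary screen, cut at about 59% in these data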
PfGluPho conf – PfG6PD inhibition, single-dose confirmed; recombinant PfGluPho, NADPH-diaphorase-resazurin fluorescence; inhibition, % at 20 µM; 2,400 tested, 34% active; shares compounds with PfGluPho inh; AID 504753;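 active means inhibition of at least 50% at 20 µM in any single replicate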
Diaphorase 10uM – diaphorase inhibition or oxidation at 10 uM NADPH | diaphorase-coupled resazurin reduction, fluorescence, NADPH 10 uM | shares compounds with PfGluPho inh | inhibition, % at 20 µM | 820 tested, 39% active;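 active means average inhibition reaching 50% or more with the compound at 20 µM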;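 further: resorufin red fluorescence formed as diaphorase reduces resazurin using NADPH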
Diaph ctr 30uM – counter-screen for P. falciparum G6PD inhibitors: diaphorase inhibitors, oxidizers; shares compounds with PfGluPho inh; AID 504863; inhibition, % at 20 µM; 820 tested, 29% active; Diaphorase/resazurin coupled assay, resorufin fluorescence, 30 uM NADPH;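 active means inhibition averaging 50% or more, tested at 20 µM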
Hits are given with their value; 0 = inactive; - = not tested or not shown. This is one part of a sample in which hits are shown more often than they occur. Unless noted, no stated cut-off is given here; in the data, active means inhibition above about 50%; inactive means the rest.

SMILES	L major viab	Diaphorase act	Diaphorase inh	G6PDH counter	Redox H2O2 prof	PfGluPho inh	PfGluPho conf	others
COc1cc(OC)c2c(-c3cccc(-c4ccc(F)c(Cl)c4)c3)cc(=O)oc2c1	-	-	-	-	-	0	-
CN(C)S(=O)(=O)c1cccc(C(=O)Nc2cc(S(=O)(=O)N3CCOCC3)ccc2N2CCCC2)c1	-	-	-	-	-	66	0
COc1ccc(CSCC(=O)N/N=C/c2ccccc2OCc2ccccc2)cc1	0	0	0	0	0	89.5	0
CC1(C)CC(=O)C2=C(C1)N=C1c3ccccc3C(=O)C1C2c1ccc(Cl)cc1 (stereo not given)	94	0	0	0	0	84	0
O=C(CCc1ccccc1)NCC1(c2ccccc2)CCCC1	-	-	-	-	-	0	-
CN(CC(O)COc1ccccc1F)C1CCCCC1 (stereo not given)	0	0	0	0	0	0	-
Cc1ccc(-n2cc(CN3CCN(C(=O)c4ncn[nH]4)CC3)c(-c3ccc(F)cc3)n2)cc1	-	-	-	-	-	0	-
O=C(O)c1cc(O)c2c(c1)[C@@H]([C@H]1c3cc(C(=O)O)cc(O)c3C(=O)c3c(O[C@@H]4O[C@H](CO)[C@@H](O)[C@H](O)[C@H]4O)cccc31)c1cccc(OC3O[C@H](CO)[C@@H](O)[C@H](O)[C@H]3O)c1C2=O (stereo not given in full)	-	-	-	-	-	69	0
O=C(/C=C/c1ccco1)N1CCc2ccccc21	0	0	0	0	0	0	-
CN(C)C(=O)/C(C#N)=C\c1cc(Br)c(Sc2ccc(Cl)cc2)o1	0	0	0	0	0	107	0
COc1ccc(OCCn2c(=N)n(CCO)c3ccccc32)cc1	0	0	0	0	0	0	-
Cc1ccc(Nc2cc(C)c3c(O)cccc3n2)cc1C	-	-	-	-	-	125	0
COc1ccc(Br)c(OC)c1C(=O)NC(=O)Nc1nc(C)cc(C)n1	-	-	-	-	-	106	74	Diaphorase 10uM=68;Diaph ctr 30uM=65
COc1cc(C(=O)Nc2cccc(S(=O)(=O)N3CCCC3)c2)cc(OC)c1C	-	-	-	-	-	60	0
N#CCCN(C(=O)COC(=O)c1cc2ccccc2oc1=O)c1ccccc1	-	-	-	-	-	0	-
CN(C)NC(=S)NC(=O)C12CC3CC(CC(C3)C1)C2	0	0	0	0	0	0	-
O=C(Nc1cc(C(F)(F)F)ccc1N1CCOCC1)C1Cc2ccccc2CN1C(=O)c1ccco1 (stereo not given)	0	0	0	0	0	81	0
COc1cc(C(=S)N2CCCC2)ccc1OCc1ccc(C)cc1	-	-	-	-	-	0	-
COc1cccc(C(=O)/C=C2\Sc3ccccc3N2C)c1	0	0	0	0	0	82	0
O=C(CSc1nc2ccccc2[nH]1)NC1CCCc2ccccc21 (stereo not given)	0	0	0	0	0	64	57	Diaphorase 10uM=0;Diaph ctr 30uM=0
Cc1nnc(NC(=O)c2ccc3c(c2)OCO3)s1	0	0	0	0	0	0	-
COc1ccc(C(=O)Nc2cnc(NC(=O)c3cccs3)cc2C)cc1	-	-	-	-	-	0	-
CN1CCSc2ccc(C(=O)Nc3cccc(F)c3)cc21	-	-	-	-	-	63.5	0
O=C(Cc1c(Cl)cccc1Cl)OCC(=O)N1CCc2ccccc2C1	0	0	0	0	0	0	-
Cc1ccc(/C=C/C(=O)N2CCN(c3ncccn3)CC2)o1	0	0	0	0	0	64	0
SMILES	L major viab	Diaphorase act	Diaphorase inh	G6PDH counter	Redox H2O2 prof	PfGluPho inh	PfGluPho conf	others
COc1ccc(CNC(=O)c2n[nH]c3ccccc23)cc1OC	0	0	0	0	0	0	-
Nc1cc2nc3ccccc3oc-2cc1=O	-	-	-	-	-	74	0
CN(C)c1cccc(C(=O)Nc2cccc(F)c2)c1	0	0	0	0	0	68.1	0
CCc1cc(-c2n[nH]c(C)c2-c2nc3ccccc3n2C)c(O)cc1O	0	0	0	0	0	61	49	Diaphorase 10uM=0;Diaph ctr 30uM=0
COc1ccc(C(=O)Nc2cc(C)c(NC(=O)c3ccccn3)cn2)cc1	-	-	-	-	-	67	0
CCN1C(=O)[C@H]2[C@@H](c3ccc(-c4cccc(Cl)c4)cc3)N[C@@](C)(C(=O)OC)[C@H]2C1=O	-	-	-	-	-	0	-
Cc1ccc(C(=O)Nc2c(C)cc(C)c3cccnc23)cc1	-	-	-	-	-	0	-
COc1ccc(OC)c(C2=Nn3c(nnc3-c3ccncc3)SC2)c1	-	-	-	-	-	0	-
CNc1ccccc1	-	-	-	-	-	0	-
O=C(CNc1ccccc1)c1ccc([N+](=O)[O-])cc1	0	0	0	0	0	64	0
Cc1ccccc1N/C(SCc1cccc(Br)c1)=C(/C#N)C(N)=O	0	0	0	0	0	97	67	Diaphorase 10uM=61;Diaph ctr 30uM=0
CCCn1c(SCC(=O)N2CC(=O)Nc3ccccc32)nc2ccccc21	0	0	0	0	0	0	-
CCCCN(CC)Cc1c(O)ccc2c(-c3ccccc3)cc(=O)oc12	-	-	-	-	-	0	-
COc1ccc(N2CCN(CC(=O)c3ccc(Cl)cc3)CC2)cc1	-	-	-	-	-	0	-
Oc1ccccc1NCC(O)Cn1ccc2ccccc21 (stereo not given)	0	0	0	0	0	65.8	0
Fc1ccc(C[n+]2csc3ccccc32)cc1	0	0	0	0	0	64	0
O=C(CCc1ccc(O)c(O)c1)N/N=C/c1ccc2c(c1)OCO2	-	-	-	-	-	61.9	0
CC(C)(C)c1ccc(C(=O)Nc2ccc(F)cc2)s1	-	-	-	-	-	86	0
O=C(CN1CCN(Cc2ccccc2)CC1)Nc1cccc(Cl)c1Cl	-	-	-	-	-	0	-
Cc1cc2c(N)cccc2nn1	0	0	0	52	0	100	0
COc1ccccc1NC(=S)N1CC(C)OC(C)C1 (stereo not given)	0	0	0	0	0	0	-
CC1CCCCC1NC(=O)COC(=O)c1c2c(nc3ccccc13)/C(=C\c1ccco1)CC2 (stereo not given)	-	-	-	-	-	0	-
O=C1C(SCCO)=C(SCCO)C(=O)c2ccccc21	-	-	-	-	-	119	107	Diaphorase 10uM=87;Diaph ctr 30uM=84
O=C(COc1ccccc1)NCC(=O)N/N=C/c1cc(Br)ccc1OCc1ccccc1	0	0	0	0	0	81	0
COc1ccc(CCCc2nnc(SCC(=O)Nc3cc(C)c(C)cc3Br)o2)cc1	0	0	0	0	0	0	-
O=C(NC1CCCCC1)C(=S)NCCc1ccccc1	0	0	0	0	0	65.4	0
Cc1ccc(-c2nn(-c3ccccc3)cc2C2SCC(=O)N2Cc2ccccc2)o1 (stereo not given)	0	0	0	0	0	0	-
COc1ccc(CC(=S)N2CCOCC2)cc1	0	0	0	0	0	66	0
Cc1cc2cc(CCNC(=O)CCCc3ccccc3)c(=O)[nH]c2cc1C	-	-	-	-	-	0	-
COc1ccc(C(=O)OCC(=O)NCCc2ccc(F)cc2)cc1S(=O)(=O)N1CCOCC1	-	-	-	-	-	0	-

Source: PubChem BioAssay (several laboratories)
